Laboratory results: ChEMBL document CHEMBL4190409, “New somatostatin-drug conjugates for effective targeting pancreatic cancer” (Bioorg Med Chem, 2018)
The source made the active and inactive calls. The rule behind the calls is not given here. Peptide text beside a SMILES is read from it.

What was measured:
[1] = biological target: T1, Somatostatin receptor type 1 (Homo sapiens, UniProt P30872); assay: Agonist activity at SSTR1 (unknown origin) expressed in HEK293 cells assessed as inhibition of forskolin-induced CRE promoter activity at 10 to 1000 nM by luciferase reporter gene assay; type: functional, cell-based
T1 sequence (P30872 whole entry): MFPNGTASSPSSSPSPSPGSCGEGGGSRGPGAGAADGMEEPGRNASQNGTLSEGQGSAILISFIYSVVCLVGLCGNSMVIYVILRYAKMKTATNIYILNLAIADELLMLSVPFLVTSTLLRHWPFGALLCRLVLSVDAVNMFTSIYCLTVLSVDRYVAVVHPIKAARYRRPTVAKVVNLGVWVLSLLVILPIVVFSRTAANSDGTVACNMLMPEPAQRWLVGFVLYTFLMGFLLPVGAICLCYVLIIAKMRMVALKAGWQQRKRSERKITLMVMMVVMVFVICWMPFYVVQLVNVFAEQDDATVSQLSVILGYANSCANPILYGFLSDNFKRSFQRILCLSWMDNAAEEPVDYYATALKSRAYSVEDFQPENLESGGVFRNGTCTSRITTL
Summary of the method: (§1)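 HEK-293 cells (70,000/well) co-transfected via JetPei with CRE-luciferase reporter, β-galactosidase construct and one SSTR subtype vector (empty pcDNA3.1 control). After 1 day, treated with 10 µM forskolin alone or with peptide. Luminescence read relative to forskolin alone and normalized to β-galactosidase (ONPG). Triplicates, representative of three experiments.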

[2] = biological target: T2, Somatostatin receptor type 2 (Homo sapiens, UniProt P30874); assay: Agonist activity at SSTR2 (unknown origin) expressed in HEK293 cells assessed as inhibition of forskolin-induced CRE promoter activity at 10 to 1000 nM by luciferase reporter gene assay; type: functional, cell-based; summary of the method: as §1
T2 sequence (P30874 whole entry): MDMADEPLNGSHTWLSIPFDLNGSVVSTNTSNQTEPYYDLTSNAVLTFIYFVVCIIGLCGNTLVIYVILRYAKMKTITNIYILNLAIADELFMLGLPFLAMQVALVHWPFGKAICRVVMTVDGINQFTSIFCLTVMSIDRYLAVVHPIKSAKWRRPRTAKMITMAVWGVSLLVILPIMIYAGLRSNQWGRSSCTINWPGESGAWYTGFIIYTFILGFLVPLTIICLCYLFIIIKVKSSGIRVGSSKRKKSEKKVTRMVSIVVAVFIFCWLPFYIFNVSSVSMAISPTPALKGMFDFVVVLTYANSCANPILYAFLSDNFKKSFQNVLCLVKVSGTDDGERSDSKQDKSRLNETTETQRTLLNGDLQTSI

[3] = biological target: T3, Somatostatin receptor type 3 (Homo sapiens, UniProt P32745); assay: Agonist activity at SSTR3 (unknown origin) expressed in HEK293 cells assessed as inhibition of forskolin-induced CRE promoter activity at 10 to 1000 nM by luciferase reporter gene assay; type: functional, cell-based; summary of the method: as §1
T3 sequence (P32745 whole entry): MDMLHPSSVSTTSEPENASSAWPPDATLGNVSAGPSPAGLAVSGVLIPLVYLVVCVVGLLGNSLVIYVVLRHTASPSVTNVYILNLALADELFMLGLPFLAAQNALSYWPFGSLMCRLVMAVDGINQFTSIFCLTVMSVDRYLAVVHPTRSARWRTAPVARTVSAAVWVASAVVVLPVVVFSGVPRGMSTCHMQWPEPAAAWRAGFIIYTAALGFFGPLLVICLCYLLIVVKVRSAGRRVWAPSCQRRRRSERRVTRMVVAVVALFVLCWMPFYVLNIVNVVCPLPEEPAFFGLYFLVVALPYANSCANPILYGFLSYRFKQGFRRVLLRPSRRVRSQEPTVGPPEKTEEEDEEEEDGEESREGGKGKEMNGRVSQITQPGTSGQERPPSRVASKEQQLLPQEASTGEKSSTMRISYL

[4] = biological target: T4, Somatostatin receptor type 4 (Homo sapiens, UniProt P31391); assay: Agonist activity at SSTR4 (unknown origin) expressed in HEK293 cells assessed as inhibition of forskolin-induced CRE promoter activity at 10 to 1000 nM by luciferase reporter gene assay; type: functional, cell-based; summary of the method: as §1
T4 sequence (P31391 whole entry): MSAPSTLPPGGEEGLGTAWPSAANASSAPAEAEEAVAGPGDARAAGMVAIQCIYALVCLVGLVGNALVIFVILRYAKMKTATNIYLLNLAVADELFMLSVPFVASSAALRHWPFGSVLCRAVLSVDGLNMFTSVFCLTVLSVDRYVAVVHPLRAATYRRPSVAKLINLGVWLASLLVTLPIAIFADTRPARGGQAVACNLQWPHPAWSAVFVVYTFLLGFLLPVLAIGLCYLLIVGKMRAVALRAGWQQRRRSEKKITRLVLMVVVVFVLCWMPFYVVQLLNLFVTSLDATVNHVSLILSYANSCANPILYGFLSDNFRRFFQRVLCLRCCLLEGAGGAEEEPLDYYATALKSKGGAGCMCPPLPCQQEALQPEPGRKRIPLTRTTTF

[5] = biological target: T5, Somatostatin receptor type 5 (Homo sapiens, UniProt P35346); assay: Agonist activity at SSTR5 (unknown origin) expressed in HEK293 cells assessed as inhibition of forskolin-induced CRE promoter activity at 10 to 1000 nM by luciferase reporter gene assay; type: functional, cell-based; summary of the method: as §1
T5 sequence (P35346 whole entry): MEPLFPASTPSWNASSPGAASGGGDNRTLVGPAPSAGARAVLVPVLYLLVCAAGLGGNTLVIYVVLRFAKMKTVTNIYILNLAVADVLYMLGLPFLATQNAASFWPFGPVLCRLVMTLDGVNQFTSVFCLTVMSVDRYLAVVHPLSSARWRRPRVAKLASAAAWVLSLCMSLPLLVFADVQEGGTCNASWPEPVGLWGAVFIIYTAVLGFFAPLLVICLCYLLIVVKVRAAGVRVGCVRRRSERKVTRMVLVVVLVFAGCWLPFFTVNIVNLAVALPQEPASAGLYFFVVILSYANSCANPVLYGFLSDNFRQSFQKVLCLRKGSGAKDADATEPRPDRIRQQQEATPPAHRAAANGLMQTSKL

[6] = Drug uptake in tumor of athymic nude mouse xenografted with human PANC1 cells at 120 mg/kg, iv measured after 24 hrs by fluorescent microscopic analysis; type: ADME, organism-based, Neoplasm; conditions: in vivo
Summary of the method: (§2)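 Five-week-old athymic nude mice inoculated subcutaneously in the dorsal left side with Panc-1 cells. When tumours reached 100 mm3, FITC-labelled peptide or peptide–CPT conjugate was given intravenously at 120 mg/kg as a single dose. At 24 h, tumour, spleen, pancreas, kidney and liver were excised and fluorescence was imaged by microscopy with a CCD camera.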

[7] = Drug uptake in kidney of athymic nude mouse xenografted with human PANC1 cells at 120 mg/kg, iv measured after 24 hrs by fluorescent microscopic analysis; type: ADME, organism-based; conditions: in vivo; summary of the method: as §2
[8] = Drug uptake in pancreas of athymic nude mouse xenografted with human PANC1 cells at 120 mg/kg, iv measured after 24 hrs by fluorescent microscopic analysis; type: ADME, organism-based; conditions: in vivo; summary of the method: as §2
[9] = Half life in IMDM culture medium by LC-MS analysis; type: physicochemical
Summary of the method: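 Conjugate stock (10 µl) added to 1 ml IMDM (DME-based, 20% bovine serum) at 37°C. Aliquots taken at 1, 3, 6, 24, 48, 72 and 96 h, quenched with 2.5 vol ethanol, centrifuged, filtered and analysed by LC-MS. At least three measurements.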

CAPAN-1 [10] = assay: Cytotoxicity against human Capan1 cells after 48 hrs by XTT assay; type: functional, cell-based; conditions: CAPAN-1, 48 h
Summary of the method: (§3)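 Cells seeded at 5-10 x 10^4 cells/mL and preincubated 24 h, then washed and given fresh medium with a concentration series for 48 h or 72 h. XTT added for a further 2-4 h, absorbance read at 480 and 680 nm. % growth inhibition taken against medium+solvent and solvent-free controls. DMSO final <0.05%. Tetraplicates, each experiment run twice.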

CAPAN-1 [11] = assay: Cytotoxicity against human Capan1 cells after 72 hrs by XTT assay; type: functional, cell-based; conditions: CAPAN-1, 72 h; summary of the method: as §3
PANC-1 [12] = assay: Cytotoxicity against human PANC1 cells after 48 hrs by XTT assay; type: functional, cell-based; conditions: PANC-1, 48 h; summary of the method: as §3
PANC-1 [13] = assay: Cytotoxicity against human PANC1 cells after 72 hrs by XTT assay; type: functional, cell-based; conditions: PANC-1, 72 h; summary of the method: as §3
[14] = biological target: T1, Somatostatin receptor type 1; assay: Drug uptake in HEK293 cells co-expressing SSTR1 (unknown origin) and RFP assessed as SSTR1-mediated drug accumulation by measuring mean fluorescence intensity measured after 30 mins by fluorescence microscopic analysis (reference value: 1.1); type: ADME, cell-based; conditions: hek293, 0.5 h
[15] = biological target: T2, Somatostatin receptor type 2; assay: Drug uptake in HEK293 cells co-expressing SSTR2 (unknown origin) and RFP assessed as SSTR2-mediated drug accumulation by measuring mean fluorescence intensity measured after 30 mins by fluorescence microscopic analysis (reference value: 1.1); type: ADME, cell-based; conditions: hek293, 0.5 h
[16] = biological target: T3, Somatostatin receptor type 3; assay: Drug uptake in HEK293 cells co-expressing SSTR3 (unknown origin) and RFP assessed as SSTR3-mediated drug accumulation by measuring mean fluorescence intensity measured after 30 mins by fluorescence microscopic analysis (reference value: 1.1); type: ADME, cell-based; conditions: hek293, 0.5 h
[17] = biological target: T4, Somatostatin receptor type 4; assay: Drug uptake in HEK293 cells co-expressing SSTR4 (unknown origin) and RFP assessed as SSTR4-mediated drug accumulation by measuring mean fluorescence intensity measured after 30 mins by fluorescence microscopic analysis (reference value: 1.1); type: ADME, cell-based; conditions: hek293, 0.5 h
[18] = biological target: T5, Somatostatin receptor type 5; assay: Drug uptake in HEK293 cells co-expressing SSTR5 (unknown origin) and RFP assessed as SSTR5-mediated drug accumulation by measuring mean fluorescence intensity measured after 30 mins by fluorescence microscopic analysis (reference value: 1.1); type: ADME, cell-based; conditions: hek293, 0.5 h
[19] = biological target: T2, Somatostatin receptor type 2; assay: Drug uptake in HEK293 cells co-expressing SSTR2 (unknown origin) and RFP assessed as SSTR2-mediated drug accumulation by measuring mean fluorescence intensity at 400 nM measured after 15 mins in presence of SSTR2 agonist octreotide by fluorescence assay; type: cell-based; conditions: hek293, 0.25 h, 0.4 µM
Summary of the method: (§4)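 FITC-peptide at 400 nM then added for 15 min. FITC/RFP fluorescence imaged; mean fluorescence intensity of FITC+ cells quantified (n = 10), representative of three experiments.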

[20] = biological target: T4, Somatostatin receptor type 4; assay: Drug uptake in HEK293 cells co-expressing SSTR4 (unknown origin) and RFP assessed as SSTR4-mediated drug accumulation by measuring mean fluorescence intensity at 400 nM measured after 15 mins in presence of SSTR2 agonist octreotide by fluorescence assay; type: cell-based; conditions: hek293, 0.25 h, 0.4 µM; summary of the method: as §4

## C[C@@H](O)[C@@H]1NC(=O)[C@H](CCCCN)NC(=O)[C@@H](Cc2c[nH]c3ccccc23)NC(=O)[C@H](Cc2ccccc2)NC(=O)[C@@H](NC(=O)[C@H](CCCNC(=N)N)NC(=O)[C@@H](Cc2ccccc2)NC(=O)CCCNC(=S)Nc2ccc(-c3c4ccc(=O)cc-4oc4cc(O)ccc34)c(C(=O)O)c2)CSSCCN(CC(N)=O)C(=O)[C@H](Cc2ccccc2)NC1=O
[1]
  inhibition: inactive
[2]
  inhibition: Active
[3]
  inhibition: Active
[4]
  inhibition: Active
[5]
  inhibition: Active
[6]
  Drug uptake: Active
[7]
  Drug uptake: Active
[8]
  Drug uptake: Not Active

## COc1cc(/C=C\c2ccc(ON[C@H](Cc3ccccc3)C(=O)N[C@@H](CCCNC(=N)N)C(=O)N[C@H]3CSSCCN(CC(N)=O)C(=O)[C@H](Cc4ccccc4)NC(=O)[C@H]([C@@H](C)O)NC(=O)[C@H](CCCCN)NC(=O)[C@@H](Cc4c[nH]c5ccccc45)NC(=O)[C@H](Cc4ccccc4)NC3=O)c(OC(=O)NCCCC(C)=O)c2)cc(OC)c1OC
[9]
  half-life: 15 h
CAPAN-1 [10]
  IC50: 0.67 µM
CAPAN-1 [11]
  IC50: 0.52 µM
PANC-1 [12]
  IC50: 1.72 µM
PANC-1 [13]
  IC50: 1.17 µM

## COc1ccc(/C=C\c2cc(OC)c(OC)c(OC)c2)cc1OC(=O)NCCCC(=O)N[C@H](Cc1ccccc1)C(=O)N[C@H]1CSSCCN(CC(N)=O)C(=O)[C@H](Cc2ccccc2)NC(=O)[C@H]([C@@H](C)O)NC(=O)[C@H](CCCCN)NC(=O)[C@H](Cc2c[nH]c3ccccc23)NC(=O)[C@@H](Cc2c[nH]c3ccccc23)NC(=O)[C@H](Cc2ccccc2)NC1=O
[9]
  half-life: 18 h
CAPAN-1 [10]
  IC50: 2.56 µM
CAPAN-1 [11]
  IC50: 2.09 µM
PANC-1 [12]
  IC50: 2.67 µM
PANC-1 [13]
  IC50: 1.19 µM

## C[C@@H](O)[C@@H]1NC(=O)[C@H](CCCCN)NC(=O)[C@H](Cc2c[nH]c3ccccc23)NC(=O)[C@@H](Cc2c[nH]c3ccccc23)NC(=O)[C@H](Cc2ccccc2)NC(=O)[C@@H](NC(=O)[C@@H](Cc2ccccc2)NC(=O)CCCNC(=S)Nc2ccc(-c3c4ccc(=O)cc-4oc4cc(O)ccc34)c(C(=O)O)c2)CSSCCN(CC(N)=O)C(=O)[C@H](Cc2ccccc2)NC1=O
[1]
  inhibition: inactive
[2]
  inhibition: Active
[3]
  inhibition: Active
[4]
  inhibition: Active
[5]
  inhibition: Active
[14]
  Flu intensity: 0.9
[15]
  Flu intensity: 6.7
[16]
  Flu intensity: 42.1
[17]
  Flu intensity: 32.4
[18]
  Flu intensity: 48.8
[19]
  Flu intensity: 0.9
[20]
  Flu intensity: 21.1

## COc1cc(C2c3[nH]c4ccccc4c3CC3COC(=O)N32)cc(OC)c1OC(=O)NCCCC(=O)N[C@H](Cc1ccccc1)C(=O)N[C@@H](CCCNC(=N)N)C(=O)N[C@H]1CSSCCN(CC(N)=O)C(=O)[C@H](Cc2ccccc2)NC(=O)[C@H]([C@@H](C)O)NC(=O)[C@H](CCCCN)NC(=O)[C@@H](Cc2c[nH]c3ccccc23)NC(=O)[C@H](Cc2ccccc2)NC1=O (stereo partly drawn)
[9]
  half-life: 3 h
CAPAN-1 [10]
  IC50: 1.47 µM
CAPAN-1 [11]
  IC50: 1.43 µM
PANC-1 [12]
  IC50: 0.27 µM
PANC-1 [13]
  IC50: 0.14 µM

## CC[C@@]1(O)C(=O)OCc2c1cc1n(c2=O)Cc2cc3ccccc3nc2-1 [CAMPTOTHECIN]
CAPAN-1 [11]
  IC50: 0.21 µM
PANC-1 [12]
  IC50: 0.18 µM
PANC-1 [13]
  IC50: 0.09 µM

## COc1cc(C2c3[nH]c4ccccc4c3CC3COC(=O)N32)cc(OC)c1OC(=O)NCCCC(=O)N[C@H](Cc1ccccc1)C(=O)N[C@H]1CSSCCN(CC(N)=O)C(=O)[C@H](Cc2ccccc2)NC(=O)[C@H]([C@@H](C)O)NC(=O)[C@H](CCCCN)NC(=O)[C@H](Cc2c[nH]c3ccccc23)NC(=O)[C@@H](Cc2c[nH]c3ccccc23)NC(=O)[C@H](Cc2ccccc2)NC1=O (stereo partly drawn)
[9]
  half-life: 5 h
CAPAN-1 [10]
  IC50: 0.25 µM
CAPAN-1 [11]
  IC50: 0.09 µM
PANC-1 [12]
  IC50: 2.98 µM
PANC-1 [13]
  IC50: 2.13 µM

## C[C@@H](O)[C@@H]1NC(=O)[C@H](CCCCN)NC(=O)[C@@H](Cc2c[nH]c3ccccc23)NC(=O)[C@H](Cc2ccccc2)NC(=O)[C@@H](NC(=O)[C@H](N)Cc2ccccc2)CSSC[C@@H](C(=O)N[C@H](CO)[C@@H](C)O)NC1=O
[2]
  inhibition: Active
[3]
  inhibition: Active

## COc1ccc(/C=C\c2cc(OC)c(OC)c(OC)c2)cc1O [COMBRETASTATIN A4]
CAPAN-1 [10]
  IC50: 0.84 µM
PANC-1 [13]
  IC50: 0.16 µM

## C[C@@H](O)[C@@H]1NC(=O)[C@H](CCCCN)NC(=O)[C@H](Cc2c[nH]c3ccccc23)NC(=O)[C@@H](Cc2c[nH]c3ccccc23)NC(=O)[C@H](Cc2ccccc2)NC(=O)[C@@H](NC(=O)[C@H](N)Cc2ccccc2)CSSCCN(CC(N)=O)C(=O)[C@H](Cc2ccccc2)NC1=O
CAPAN-1 [10]
  IC50: > 50 µM
CAPAN-1 [11]
  IC50: > 50 µM
PANC-1 [12]
  IC50: > 50 µM
PANC-1 [13]
  IC50: > 50 µM

## COc1cc([C@@H]2c3[nH]c4ccccc4c3C[C@H]3COC(=O)N32)cc(OC)c1O
CAPAN-1 [10]
  IC50: 1.57 µM
CAPAN-1 [11]
  IC50: 1.23 µM
PANC-1 [13]
  IC50: 0.61 µM

## C[C@@H](O)[C@@H]1NC(=O)[C@H](CCCCN)NC(=O)[C@@H](Cc2c[nH]c3ccccc23)NC(=O)[C@H](Cc2ccccc2)NC(=O)[C@@H](NC(=O)[C@H](CCCNC(=N)N)NC(=O)[C@H](N)Cc2ccccc2)CSSCCN(CC(N)=O)C(=O)[C@H](Cc2ccccc2)NC1=O (HELM PEPTIDE1{[dF].R.C.F.[dW].K.T.F.[O=C(CN(CCS[*:3])[*:1])[*:2]].[am]}$PEPTIDE1,PEPTIDE1,3:R3-9:R3$$$V2.0)
CAPAN-1 [10]
  IC50: > 50 µM
CAPAN-1 [11]
  IC50: > 50 µM
PANC-1 [12]
  IC50: > 50 µM
PANC-1 [13]
  IC50: > 50 µM
